According to ChEMBL document CHEMBL1124774, “Synthesis and biological activity of some derivatives of rifamycin P” (1990):
Converted amounts (≈) assume the structure as drawn.

Experiments:
[1] = tested on: Mycobacterium scrofulaceum; experiment: In vitro activity of compound against slowly growing Mycobacterium scrofulaceum 1293; type: functional
In short: (§1)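 Medium was Middlebrook 7H10 agar with 2% glycerol and 10% OADC. Organisms from Loevenstein-Jensen slants were grown in 7H9 broth with 0.5% Tween and 10% OADC, adjusted to McFarland no. 1, and spotted with a multipoint inoculator. Sealed plates were incubated at 22, 30 or 37 °C for 4-20 days depending on strain.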

Staphylococcus aureus [2] = experiment: Activity in the murine model (subcutaneous route) of Staphylococcus aureus tour septicemia; type: functional; conditions: sc
In short: (§2)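 Male and female CD1 mice (18-22 g) were infected ip with S. aureus Tour. The challenge was set so untreated mice died within 48 h. Groups were five mice, dosed once daily for 3 days starting immediately after infection. ED50 was calculated on day 10 from the percentage surviving at each dose.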

Mycobacterium kansasii [3] = experiment: In vitro activity compound against slowly growing Mycobacterium kansasii 1298; type: functional; in short: as §1
Streptococcus pyogenes [4] = experiment: In vitro antibacterial activity of compound against Streptococcus pyogenes C 203 SKF 13400; type: functional
In short: (§3)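 Streptococcal MICs were run by twofold microdilution in Todd-Hewitt broth over 128-0.0001 µg/mL. Inoculum was 10^4 cfu/mL, with incubation at 37 °C for 18-24 h.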

Mycobacterium marinum [5] = experiment: In vitro activity of compound against slowly growing Mycobacterium marinum 1390; type: functional; in short: as §1
Mycobacterium marinum [6] = experiment: In vitro activity of compound against slowly growing Mycobacterium marinum 1391; type: functional; in short: as §1
Mycolicibacterium phlei [7] = experiment: In vitro activity of compound against rapidly growing Mycobacterium phlei 1289; type: functional; in short: as §1
Mycobacterium kansasii [8] = experiment: In vitro activity compound against slowly growing Mycobacterium kansasii 1291; type: functional; in short: as §1
Mycobacterium marinum [9] = experiment: In vitro activity of compound against slowly growing Mycobacterium marinum 1393; type: functional; in short: as §1
Mycobacterium kansasii [10] = experiment: In vitro activity of compound against slowly growing Mycobacterium kansasii 1299; type: functional; in short: as §1
[11] = tested on: Mycolicibacterium fortuitum; experiment: In vitro activity of compound against rapidly growing Mycobacterium fortuitum 646; type: functional; in short: as §1
Haemophilus influenzae = experiment: In vitro antibacterial activity of compound against Haemophilus influenzae ATCC 19418; type: functional
Streptococcus pyogenes [12] = experiment: Inhibitory concentration of compound against Streptococcus pyogenus septicemia in the mouse, administarted in subcutaneous route; type: functional; conditions: sc
In short: (§4)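 Male and female CD1 mice (18-22 g) were infected ip with S. pyogenes C203, with the challenge set so untreated mice died within 48 h. Groups of five received a single treatment immediately after infection. ED50 was calculated from the percentage surviving at each dose on day 10.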

[13] = tested on: Mycolicibacterium flavescens; experiment: In vitro activity of compound against rapidly growing Mycobacterium flavescens 1284; type: functional; in short: as §1
Pseudomonas aeruginosa = experiment: In vitro antibacterial activity of compound against Pseudomonas aeruginosa ATCC 10145; type: functional
In short: (§5)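 Twofold microdilution MIC in Iso-Sensitest broth over 128-0.0001 µg/mL. Inoculum was 10^4 cfu/mL, with incubation at 37 °C for 18-24 h.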

[14] = tested on: Mycolicibacterium fortuitum; experiment: In vitro activity of compound against rapidly growing Mycobacterium fortuitum 645; type: functional; in short: as §1
Mycobacterium xenopi [15] = experiment: In vitro activity of compound against slowly growing Mycobacterium xenopi 556; type: functional; in short: as §1
Mycobacterium marinum [16] = experiment: In vitro activity of compound against slowly growing Mycobacterium marinum 1388; type: functional; in short: as §1
Enterococcus faecalis = experiment: In vitro antibacterial activity of compound against Streptococcus faecalis ATCC 7080.; type: functional; in short: as §5
[17] = tested on: Mycolicibacterium fortuitum; experiment: In vitro activity of compound against rapidly growing Mycobacterium fortuitum 1285; type: functional; in short: as §1
Mycobacterium marinum [18] = experiment: In vitro activity of compound against slowly growing Mycobacterium marinum 1394; type: functional; in short: as §1
[19] = tested on: Mycolicibacterium fortuitum; experiment: In vitro activity of compound against rapidly growing Mycobacterium fortuitum 1287; type: functional; in short: as §1
Neisseria gonorrhoeae = experiment: In vitro antibacterial activity of compound against Neisseria gonorrhoeae ISM 68/126; type: functional
Staphylococcus aureus [20] = experiment: In vitro antibacterial activity of compound against Staphylococcus aureus Tour L 165; type: functional; in short: as §5
Escherichia coli = experiment: In vitro antibacterial activity of compound against Escherichia coli SKF 12140; type: functional
Streptococcus pyogenes [21] = experiment: Minimum inhibitory concentration of compound against Streptococcus pyogenus septicemia in the mouse; type: functional
[22] = tested on: Mycolicibacterium fortuitum; experiment: In vitro activity compound against rapidly growing Mycobacterium fortuitum 1302; type: functional; in short: as §1
Proteus vulgaris = experiment: In vitro antibacterial activity of compound against Proteus vulgaris X19H ATCC 881; type: functional
Mycolicibacterium phlei [23] = experiment: In vitro activity of compound against rapidly growing Mycobacterium phlei 1283; type: functional; in short: as §1
Mycobacterium xenopi [24] = experiment: In vitro activity compound against slowly growing Mycobacterium xenopi 1446; type: functional; in short: as §1
[25] = tested on: Mycolicibacterium flavescens; experiment: In vitro activity of compound against rapidly growing Mycobacterium flavescens 1286; type: functional; in short: as §1
Mycobacterium gordonae [26] = experiment: In vitro activity of compound against slowly growing Mycobacterium gordonae 1294; type: functional; in short: as §1
Mycobacterium gordonae [27] = experiment: In vitro activity of compound against slowly growing Mycobacterium gordonae 1441; type: functional; in short: as §1
Klebsiella pneumoniae = experiment: In vitro antibacterial activity of compound against Klebsiella pneumoniae ISM; type: functional
[28] = tested on: Mycolicibacterium fortuitum; experiment: In vitro activity of compound against rapidly growing Mycobacterium fortuitum 114; type: functional; in short: as §1
[29] = tested on: Staphylococcus epidermidis; experiment: In vitro antibacterial activity of compound against Staphylococcus epidermidis ATCC 12228; type: functional; in short: as §5
[30] = tested on: Mycobacterium tuberculosis; experiment: In vitro antibacterial activity of compound against Mycobacterium tuberculosis H37Rv ATCC 9660; type: functional
Mycolicibacterium phlei [31] = experiment: In vitro activity of compound against rapidly growing Mycobacterium phlei 141; type: functional; in short: as §1
[32] = tested on: Mycobacterium scrofulaceum; experiment: In vitro activity of compound against slowly growing Mycobacterium scrofulaceum 1292; type: functional; in short: as §1
Streptococcus pyogenes [33] = experiment: Inhibitory concentration of compound against Streptococcus pyogenus septicemia in the mouse, administarted in OS route; type: functional; in short: as §4
Mycobacterium marinum [34] = experiment: In vitro activity of compound against slowly growing Mycobacterium marinum 1447; type: functional; in short: as §1
Mycobacterium marinum [35] = experiment: In vitro activity of compound against slowly growing Mycobacterium marinum 1392 h; type: functional; in short: as §1
[36] = tested on: Mycobacterium scrofulaceum; experiment: In vitro activity of compound against slowly growing Mycobacterium scrofulaceum 1301; type: functional; in short: as §1
Mycobacterium avium [37] = experiment: 50% inhibition of the 20 Mycobacterium (MAC) avium complex clinical isolates; type: functional
In short: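 Agar-dilution MICs, 2-fold dilutions over 128-0.0001 μg/mL, on Middlebrook 7H10 agar with 2% glycerol and 10% OADC. Organisms from Loevenstein-Jensen slants were grown in 7H9 broth with 0.5% Tween and 10% OADC, adjusted to McFarland no. 1, and spotted with a multipoint inoculator. Plates were sealed and incubated at 22, 30 or 37 °C for 4-20 days depending on strain.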

Mycobacterium xenopi [38] = experiment: In vitro activity of compound against slowly growing Mycobacterium xenopi 554; type: functional; in short: as §1
Mycobacteroides chelonae = experiment: In vitro activity of compound against rapidly growing Mycobacterium chelonae 1443
Streptococcus pneumoniae = experiment: In vitro antibacterial activity of compound against Streptococcus pneumoniae UC 41; type: functional; in short: as §3
Mycobacterium xenopi [39] = experiment: In vitro activity of compound against slowl growingy Mycobacterium xenopi 555; type: functional; in short: as §1
[40] = tested on: Mycolicibacterium fortuitum; experiment: In vitro activity of compound against rapidly growing Mycobacterium fortuitum 726; type: functional; in short: as §1
Staphylococcus aureus [41] = experiment: Activity in the murine model (OS route) of Staphylococcus aureus tour septicemia; type: functional; in short: as §2
[42] = tested on: Mycobacterium scrofulaceum; experiment: In vitro activity of compound against slowly growing Mycobacterium scrofulaceum 1297; type: functional; in short: as §1
Mycobacterium avium [43] = experiment: Minimum inhibitory concentration of compound against 20 Mycobacterium avium complex (MAC) clinical isolates
Mycobacterium avium [44] = experiment: 90% inhibition of the 20 Mycobacterium avium complex (MAC) clinical isolates

SMILES: CO[C@H]1/C=C/O[C@@]2(C)Oc3c(C)c(O)c4c(O)c(c(/C=N/N5CCN(C)CC5)c(O)c4c3C2=O)NC(=O)/C(C)=C\C=C\[C@H](C)[C@H](O)[C@@H](C)[C@@H](O)[C@@H](C)[C@H](OC(C)=O)[C@@H]1C [RIFAMPIN]
- MIC [1]: 0.063 µg/mL (≈ 0.0766 µM)
- ED50 (Staphylococcus aureus [2]): 0.09 mg/kg
- MIC (Mycobacterium kansasii [3]): 0.125 µg/mL (≈ 0.152 µM)
- MIC (Streptococcus pyogenes [4]): 0.063 µg/mL (≈ 0.0766 µM)
- MIC (Mycobacterium marinum [5]): 2 µg/mL (≈ 2.43 µM)
- MIC (Mycobacterium marinum [6]): 0.5 µg/mL (≈ 0.608 µM)
- MIC (Mycolicibacterium phlei [7]): 8 µg/mL (≈ 9.72 µM)
- MIC (Mycobacterium kansasii [8]): 16 µg/mL (≈ 19.4 µM)
- MIC (Mycobacterium marinum [9]): 0.5 µg/mL (≈ 0.608 µM)
- MIC (Mycobacterium kansasii [10]): 8 µg/mL (≈ 9.72 µM)
- MIC [11]: 128 µg/mL (≈ 156 µM)
- MIC (Haemophilus influenzae): 0.125 µg/mL (≈ 0.152 µM)
- ED50 (Streptococcus pyogenes [12]): 0.35 mg/kg
- MIC [13]: 128 µg/mL (≈ 156 µM)
- MIC (Pseudomonas aeruginosa): 8 µg/mL (≈ 9.72 µM)
- MIC [14]: 4 µg/mL (≈ 4.86 µM)
- MIC (Mycobacterium xenopi [15]): 1 µg/mL (≈ 1.22 µM)
- MIC (Mycobacterium marinum [16]): 1 µg/mL (≈ 1.22 µM)
- MIC (Enterococcus faecalis): 1 µg/mL (≈ 1.22 µM)
- MIC [17]: 4 µg/mL (≈ 4.86 µM)
- MIC (Mycobacterium marinum [18]): 0.5 µg/mL (≈ 0.608 µM)
- MIC [19]: 2 µg/mL (≈ 2.43 µM)
- MIC (Neisseria gonorrhoeae): 0.125 µg/mL (≈ 0.152 µM)
- MIC (Staphylococcus aureus [20]): 0.016 µg/mL (≈ 0.0194 µM)
- MIC (Escherichia coli): 8 µg/mL (≈ 9.72 µM)
- MIC (Streptococcus pyogenes [21]): 0.063 µg/mL (≈ 0.0766 µM)
- MIC [22]: 1 µg/mL (≈ 1.22 µM)
- MIC (Proteus vulgaris): 8 µg/mL (≈ 9.72 µM)
- MIC (Mycolicibacterium phlei [23]): 0.25 µg/mL (≈ 0.304 µM)
- MIC (Mycobacterium xenopi [24]): 1 µg/mL (≈ 1.22 µM)
- MIC [25]: 0.25 µg/mL (≈ 0.304 µM)
- MIC (Mycobacterium gordonae [26]): 0.5 µg/mL (≈ 0.608 µM)
- MIC (Mycobacterium gordonae [27]): 4 µg/mL (≈ 4.86 µM)
- MIC (Klebsiella pneumoniae): 16 µg/mL (≈ 19.4 µM)
- MIC [28]: 128 µg/mL (≈ 156 µM)
- MIC [29]: 0.008 µg/mL (≈ 0.00972 µM)
- MIC [30]: 0.25 µg/mL (≈ 0.304 µM)
- MIC (Mycolicibacterium phlei [31]): 0.032 µg/mL (≈ 0.0389 µM)
- MIC [32]: 0.063 µg/mL (≈ 0.0766 µM)
- ED50 (Streptococcus pyogenes [33]): 0.47 mg/kg
- MIC (Mycobacterium marinum [34]): 1 µg/mL (≈ 1.22 µM)
- MIC (Mycobacterium marinum [35]): 0.5 µg/mL (≈ 0.608 µM)
- MIC [36]: 8 µg/mL (≈ 9.72 µM)
- MIC50 (Mycobacterium avium [37]): 16 µg/mL (≈ 19.4 µM)
- MIC (Mycobacterium xenopi [38]): 1 µg/mL (≈ 1.22 µM)
- MIC (Mycobacteroides chelonae): > 128 µg/mL
- MIC (Streptococcus pneumoniae): 0.063 µg/mL (≈ 0.0766 µM)
- MIC (Mycobacterium xenopi [39]): 1 µg/mL (≈ 1.22 µM)
- MIC [40]: 32 µg/mL (≈ 38.9 µM)
- ED50 (Staphylococcus aureus [41]): 0.28 mg/kg
- MIC [42]: 0.125 µg/mL (≈ 0.152 µM)

SMILES: COC1/C=C/OC2(C)Oc3c(C)c(O)c4c(O)c(c5sc(N6CCN(C)CC6)nc5c4c3C2=O)NC(=O)/C(C)=C\C=C\C(C)C(O)C(C)C(O)C(C)C(OC(C)=O)C1C (stereo unspecified)
- MIC (Streptococcus pyogenes [4]): 0.032 µg/mL (≈ 0.0382 µM)
- MIC (Mycobacterium avium [43]): 16 µg/mL (≈ 19.1 µM)
- MIC (Haemophilus influenzae): 0.5 µg/mL (≈ 0.597 µM)
- MIC (Pseudomonas aeruginosa): 8 µg/mL (≈ 9.56 µM)
- MIC (Enterococcus faecalis): 0.032 µg/mL (≈ 0.0382 µM)
- MIC (Neisseria gonorrhoeae): 16 µg/mL (≈ 19.1 µM)
- MIC (Staphylococcus aureus [20]): 0.004 µg/mL (≈ 0.00478 µM)
- MIC (Escherichia coli): 2 µg/mL (≈ 2.39 µM)
- MIC (Proteus vulgaris): 32 µg/mL (≈ 38.2 µM)
- MIC90 (Mycobacterium avium [44]): 64 µg/mL (≈ 76.5 µM)
- MIC (Klebsiella pneumoniae): 16 µg/mL (≈ 19.1 µM)
- MIC [29]: 0.063 µg/mL (≈ 0.0753 µM)
- MIC [30]: 2 µg/mL (≈ 2.39 µM)
- MIC50 (Mycobacterium avium [37]): 64 µg/mL (≈ 76.5 µM)
- MIC (Streptococcus pneumoniae): 0.125 µg/mL (≈ 0.149 µM)
